# Results published in ChEMBL document CHEMBL2146456, “Identification and characterization of GABA(A) receptor modulatory diterpenes from Biota orientalis that decrease locomotor activity in mice” (J Nat Prod, 2011).
# The source made the active and inactive calls. The rule behind the calls is not given here.
# Experiments:
# Oocyte [1] = assay: Allosteric modulation of gamma-aminobutyric acid receptor A alpha1beta2gamma2S expressed in Xenopus oocytes assessed as potentiation of GABA-mediated chloride current at 0.1 to 500 uM by voltage clamp analysis relative to control; format: cell-based
# Outline: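 Two-electrode voltage clamp on Xenopus oocytes injected with α1, β2, γ2S cRNA at a 1:1:10 ratio, recorded on days 1–5 at a holding potential of […]. Bath: 90 mM NaCl, 1 mM KCl, 1 mM MgCl2, 1 mM CaCl2, 5 mM HEPES pH 7.4. Compound was co-applied by fast perfusion with GABA EC5-10 (typically 3–10 μM). Potentiation was calculated as I(GABA+Comp)/IGABA − 1, and concentration-response curves were fitted by nonlinear regression.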
# [2] = (§1) Allosteric modulation of gamma-aminobutyric acid receptor A alpha1beta2gamma2S expressed in Xenopus oocytes assessed as potentiation of GABA-mediated chloride current by voltage clamp analysis; format: cell-based; conditions: Oocyte
# Outline: (§2)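 Oocytes were injected with α1β2γ2S, α1β3γ2S, α2β2γ2S, α3β2γ2S or α5β2γ2S cRNAs at a 1:1:10 ratio. Two-electrode voltage clamp was run 1–5 days post-injection in HEPES-buffered saline at pH 7.4. Compounds in GABA EC5–10 (3–10 μM) were given by automated fast perfusion: screening at 10 and 100 μM (n = 2), otherwise concentration series. Potentiation = I(GABA+Comp)/IGABA − 1, with nonlinear regression fits.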
# Oocyte [3] = assay: Allosteric modulation of gamma-aminobutyric acid receptor A alpha1beta2gamma2S expressed in Xenopus oocytes assessed as potentiation of GABA-mediated chloride current at 30 uM by voltage clamp analysis; format: cell-based; outline: as §2
# Oocyte [4] = assay: Allosteric modulation of gamma-aminobutyric acid receptor A alpha1beta2gamma2S expressed in Xenopus oocytes assessed as potentiation of GABA-mediated chloride current at 100 uM by voltage clamp analysis; format: cell-based; outline: as §2
# [5] = target: T1, GABA-A receptor; GABA-A site (alpha1/beta2 interface) (Homo sapiens) (UniProt P14867+P47870); assay: Allosteric modulation of gamma-aminobutyric acid receptor A alpha1beta2 expressed in Xenopus oocytes assessed as potentiation of GABA-mediated chloride current at 30 uM by voltage clamp analysis; format: cell-based; conditions: Oocyte
# [6] = target: T1, GABA-A receptor; GABA-A site (alpha1/beta2 interface) (Homo sapiens); assay: Allosteric modulation of gamma-aminobutyric acid receptor A alpha1beta2 expressed in Xenopus oocytes assessed as potentiation of GABA-mediated chloride current at 100 uM by voltage clamp analysis; format: cell-based; conditions: Oocyte
# Oocyte [7] = assay: Agonist activity at gamma-aminobutyric acid receptor A alpha1beta1gamma2S expressed in Xenopus oocytes assessed as potentiation of GABA-mediated chloride current at 300 uM by voltage clamp analysis; format: functional, cell-based
# Outline: (§3)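 α1β1γ2S cRNAs (3:1:10) injected into Xenopus oocytes and recorded 1–5 days later by two-microelectrode voltage clamp. Bath was 90 mM NaCl, 1 mM KCl, 1 mM MgCl2, 1 mM CaCl2, 5 mM HEPES, pH 7.4. Compound was co-applied by fast perfusion with GABA at EC5–10 (3–10 μM). Enhancement = I(GABA+Comp)/IGABA − 1. Concentration-response curves fitted by nonlinear regression.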
# Oocyte [8] = assay: Agonist activity at gamma-aminobutyric acid receptor A alpha1beta2gamma2S expressed in Xenopus oocytes assessed as potentiation of GABA-mediated chloride current by voltage clamp analysis; format: functional, cell-based; outline: as §2
# Oocyte [9] = assay: Agonist activity at gamma-aminobutyric acid receptor A alpha1beta3gamma2S expressed in Xenopus oocytes assessed as potentiation of GABA-mediated chloride current by voltage clamp analysis; format: functional, cell-based; outline: as §2
# Oocyte [10] = assay: Agonist activity at gamma-aminobutyric acid receptor A alpha2beta2gamma2S expressed in Xenopus oocytes assessed as potentiation of GABA-mediated chloride current by voltage clamp analysis; format: functional, cell-based; outline: as §2
# Oocyte [11] = assay: Agonist activity at gamma-aminobutyric acid receptor A alpha3beta2gamma2S expressed in Xenopus oocytes assessed as potentiation of GABA-mediated chloride current by voltage clamp analysis; format: functional, cell-based; outline: as §2
# Oocyte [12] = assay: Agonist activity at gamma-aminobutyric acid receptor A alpha5beta2gamma2S expressed in Xenopus oocytes assessed as potentiation of GABA-mediated chloride current by voltage clamp analysis; format: functional, cell-based; outline: as §2
# Oocyte [13] = assay: Allosteric modulation of gamma-aminobutyric acid receptor A alpha1beta2gamma2S expressed in Xenopus oocytes assessed as potentiation of GABA-mediated chloride current at 500 uM by voltage clamp analysis relative to control; format: cell-based; outline: as §2
# Oocyte [14] = assay: Allosteric modulation of gamma-aminobutyric acid receptor A alpha5beta2gamma2S expressed in Xenopus oocytes assessed as potentiation of GABA-mediated chloride current at 0.1 to 500 uM by voltage clamp analysis relative to control; format: cell-based; outline: as §2
# Oocyte [15] = assay: Allosteric modulation of gamma-aminobutyric acid receptor A alpha3beta2gamma2S expressed in Xenopus oocytes assessed as potentiation of GABA-mediated chloride current at 0.1 to 500 uM by voltage clamp analysis relative to control; format: cell-based; outline: as §2
# Oocyte [16] = assay: Allosteric modulation of gamma-aminobutyric acid receptor A alpha2beta2gamma2S expressed in Xenopus oocytes assessed as potentiation of GABA-mediated chloride current at 0.1 to 500 uM by voltage clamp analysis relative to control; format: cell-based; outline: as §2
# Oocyte [17] = assay: Allosteric modulation of gamma-aminobutyric acid receptor A alpha1beta3gamma2S expressed in Xenopus oocytes assessed as potentiation of GABA-mediated chloride current at 0.1 to 500 uM by voltage clamp analysis relative to control; format: cell-based; outline: as §2
# Oocyte [18] = assay: Allosteric modulation of gamma-aminobutyric acid receptor A alpha1beta1gamma2S expressed in Xenopus oocytes assessed as potentiation of GABA-mediated chloride current at 0.1 to 500 uM by voltage clamp analysis relative to control; format: cell-based; outline: as §3
# [19] = (§4) Allosteric modulation of gamma-aminobutyric acid receptor A alpha5beta2gamma2S expressed in Xenopus oocytes assessed as potentiation of GABA-mediated chloride current by voltage clamp analysis relative to control; format: cell-based; conditions: Oocyte; outline: as §2
# Oocyte [20] = assay: as §4; format: cell-based; outline: as §2
# [21] = (§5) Allosteric modulation of gamma-aminobutyric acid receptor A alpha3beta2gamma2S expressed in Xenopus oocytes assessed as potentiation of GABA-mediated chloride current by voltage clamp analysis; format: cell-based; conditions: Oocyte; outline: as §2
# Oocyte [22] = assay: as §5; format: cell-based; outline: as §2
# [23] = (§6) Allosteric modulation of gamma-aminobutyric acid receptor A alpha2beta2gamma2S expressed in Xenopus oocytes assessed as potentiation of GABA-mediated chloride current by voltage clamp analysis; format: cell-based; conditions: Oocyte; outline: as §2
# Oocyte [24] = assay: as §6; format: cell-based; outline: as §2
# [25] = (§7) Allosteric modulation of gamma-aminobutyric acid receptor A alpha1beta3gamma2S expressed in Xenopus oocytes assessed as potentiation of GABA-mediated chloride current by voltage clamp analysis; format: cell-based; conditions: Oocyte; outline: as §2
# Oocyte [26] = assay: as §7; format: cell-based; outline: as §2
# Oocyte [27] = assay: as §1; format: cell-based; outline: as §2
# [28] = (§8) Allosteric modulation of gamma-aminobutyric acid receptor A alpha1beta1gamma2S expressed in Xenopus oocytes assessed as potentiation of GABA-mediated chloride current by voltage clamp analysis; format: cell-based; conditions: Oocyte; outline: as §3
# Oocyte [29] = assay: as §8; format: cell-based; outline: as §3
# Oocyte [30] = assay: Allosteric modulation of gamma-aminobutyric acid receptor A alpha1beta2gamma2S expressed in Xenopus oocytes assessed as potentiation of GABA-mediated chloride current at 10 uM by voltage clamp analysis relative to control; format: cell-based; outline: as §2
# Oocyte [31] = assay: Allosteric modulation of gamma-aminobutyric acid receptor A alpha1beta2gamma2S expressed in Xenopus oocytes assessed as potentiation of GABA-mediated chloride current at 100 uM by voltage clamp analysis relative to control; format: cell-based; outline: as §2
# Mus musculus [32] = assay: Anxiolytic activity in C57Bl/6N mouse assessed as ambulation distance at 3 mg/kg, ip measured after 30 mins by open field test ( Rvb = 31.8 +/- 1.7 m); format: functional; conditions: route intraperitoneal
# Mus musculus [33] = assay: Anxiolytic activity in C57Bl/6N mouse assessed as ambulation distance at 30 mg/kg, ip measured after 30 mins by open field test ( Rvb = 31.8 +/- 1.7 m); format: functional; conditions: route intraperitoneal
# Oocyte [34] = assay: Ratio of isopimaric acid EC50 to compound EC50 for gamma-aminobutyric acid receptor A alpha1beta1gamma2S expressed in Xenopus oocytes assessed as potentiation of GABA-mediated chloride current by voltage clamp analysis; format: cell-based
# Oocyte [35] = assay: Ratio of isopimaric acid EC50 to compound EC50 for gamma-aminobutyric acid receptor A alpha1beta2gamma2S expressed in Xenopus oocytes assessed as potentiation of GABA-mediated chloride current by voltage clamp analysis; format: cell-based
# Oocyte [36] = assay: Ratio of isopimaric acid EC50 to compound EC50 for gamma-aminobutyric acid receptor A alpha1beta3gamma2S expressed in Xenopus oocytes assessed as potentiation of GABA-mediated chloride current by voltage clamp analysis; format: cell-based
# Oocyte [37] = assay: Ratio of isopimaric acid EC50 to compound EC50 for gamma-aminobutyric acid receptor A alpha2beta2gamma2S expressed in Xenopus oocytes assessed as potentiation of GABA-mediated chloride current by voltage clamp analysis; format: cell-based
# Oocyte [38] = assay: Ratio of isopimaric acid EC50 to compound EC50 for gamma-aminobutyric acid receptor A alpha3beta2gamma2S expressed in Xenopus oocytes assessed as potentiation of GABA-mediated chloride current by voltage clamp analysis; format: cell-based
# Oocyte [39] = assay: Ratio of isopimaric acid EC50 to compound EC50 for gamma-aminobutyric acid receptor A alpha5beta2gamma2S expressed in Xenopus oocytes assessed as potentiation of GABA-mediated chloride current by voltage clamp analysis; format: cell-based
# Oocyte [40] = assay: Ratio of isopimaric acid Imax to compound Imax for gamma-aminobutyric acid receptor A alpha1beta1gamma2S expressed in Xenopus oocytes assessed as potentiation of GABA-mediated chloride current at 0.1 to 500 uM by voltage clamp analysis; format: cell-based
# Oocyte [41] = assay: Ratio of isopimaric acid Imax to compound Imax for gamma-aminobutyric acid receptor A alpha1beta2gamma2S expressed in Xenopus oocytes assessed as potentiation of GABA-mediated chloride current at 0.1 to 500 uM by voltage clamp analysis; format: cell-based
# Oocyte [42] = assay: Ratio of isopimaric acid Imax to compound Imax for gamma-aminobutyric acid receptor A alpha1beta3gamma2S expressed in Xenopus oocytes assessed as potentiation of GABA-mediated chloride current at 0.1 to 500 uM by voltage clamp analysis; format: cell-based
# Oocyte [43] = assay: Ratio of isopimaric acid Imax to compound Imax for gamma-aminobutyric acid receptor A alpha2beta2gamma2S expressed in Xenopus oocytes assessed as potentiation of GABA-mediated chloride current at 0.1 to 500 uM by voltage clamp analysis; format: cell-based
# Oocyte [44] = assay: Ratio of isopimaric acid Imax to compound Imax for gamma-aminobutyric acid receptor A alpha3beta2gamma2S expressed in Xenopus oocytes assessed as potentiation of GABA-mediated chloride current at 0.1 to 500 uM by voltage clamp analysis; format: cell-based
# Oocyte [45] = assay: Ratio of isopimaric acid Imax to compound Imax for gamma-aminobutyric acid receptor A alpha5beta2gamma2S expressed in Xenopus oocytes assessed as potentiation of GABA-mediated chloride current at 0.1 to 500 uM by voltage clamp analysis; format: cell-based
compound,measurement,setting,value
Cc1ncc2n1-c1ccc(Cl)cc1C(c1ccccc1F)=NC2 [MIDAZOLAM],Imax,Oocyte [1],342%
same,EC50,[2],0.143 µM
C=C[C@@]1(C)CC[C@H]2C(=CC[C@@H]3[C@]2(C)CCC[C@@]3(C)C(=O)O)C1 [ISOPIMARIC ACID],Activity,Oocyte [3],Active
same,Activity,Oocyte [4],Active
same,Activity,[5],Active
same,Activity,[6],Active
same,Activity,Oocyte [7],inactive
same,Activity,Oocyte [8],inactive
same,Activity,Oocyte [9],inactive
same,Activity,Oocyte [10],inactive
same,Activity,Oocyte [11],inactive
same,Activity,Oocyte [12],inactive
same,Imax,Oocyte [13],425%
same,Imax,Oocyte [14],472%
same,Imax,Oocyte [15],1070%
same,Imax,Oocyte [16],1030%
same,Imax,Oocyte [17],476%
same,Imax,Oocyte [18],716%
same,EC50,[19],317 µM
same,Activity,Oocyte [20],Dose-dependent effect
same,EC50,[21],724 µM
same,Activity,Oocyte [22],Dose-dependent effect
same,EC50,[23],365 µM
same,Activity,Oocyte [24],Dose-dependent effect
same,EC50,[25],257 µM
same,Activity,Oocyte [26],Dose-dependent effect
same,EC50,[2],142 µM
same,Activity,Oocyte [27],Dose-dependent effect
same,EC50,[28],290 µM
same,Activity,Oocyte [29],Dose-dependent effect
C=C1CC[C@@H]2[C@](C)(CCC[C@]2(C)C(=O)OC)[C@H]1CCC1=CCOC1=O,Imax,Oocyte [30],-13.4%
same,Imax,Oocyte [31],-13.1%
C=C[C@]1(C)C=C2CC[C@@H]3[C@](C)(CCC[C@@]3(C)C(=O)O)[C@H]2CC1 [SANDARACOPIMARIC ACID],Activity,Oocyte [3],Active
same,Activity,Oocyte [4],Active
same,Activity,[5],Active
same,Activity,[6],Active
same,Activity,Oocyte [7],inactive
same,Activity,Oocyte [8],inactive
same,Activity,Oocyte [9],inactive
same,Activity,Oocyte [10],inactive
same,Activity,Oocyte [11],inactive
same,Activity,Oocyte [12],inactive
same,Activity,Mus musculus [32],25.1 m
same,Activity,Mus musculus [33],22.3 m
same,Ratio EC50,Oocyte [34],6.02
same,Imax,Oocyte [14],513%
same,Imax,Oocyte [15],1100%
same,Imax,Oocyte [16],1090%
same,Imax,Oocyte [17],520%
same,Imax,Oocyte [1],856%
same,Imax,Oocyte [18],502%
same,EC50,[19],40.7 µM
same,Activity,Oocyte [20],Dose-dependent effect
same,EC50,[21],56.6 µM
same,Activity,Oocyte [22],Dose-dependent effect
same,EC50,[23],31.2 µM
same,Activity,Oocyte [24],Dose-dependent effect
same,EC50,[25],24.9 µM
same,Activity,Oocyte [26],Dose-dependent effect
same,EC50,[2],33.3 µM
same,Activity,Oocyte [27],Dose-dependent effect
same,EC50,[28],48.1 µM
same,Activity,Oocyte [29],Dose-dependent effect
same,Ratio EC50,Oocyte [35],4.25
same,Ratio EC50,Oocyte [36],10.3
same,Ratio EC50,Oocyte [37],11.7
same,Ratio EC50,Oocyte [38],12.8
same,Ratio EC50,Oocyte [39],7.79
same,Ratio,Oocyte [40],1.43
same,Ratio,Oocyte [41],0.5
same,Ratio,Oocyte [42],0.92
same,Ratio,Oocyte [43],0.94
same,Ratio,Oocyte [44],0.98
same,Ratio,Oocyte [45],0.92
